Measured values published in ChEMBL document CHEMBL3763032, “Novel Small Molecule Inhibitors of Choline Kinase Identified by Fragment-Based Drug Discovery” (J Med Chem, 2016).
The source made the active and inactive calls. No cut-off for these calls is given here.

Assays:
Choline kinase alpha [1] = target: T1, Choline kinase alpha (Homo sapiens, UniProt P35790); test: Inhibition of recombinant human ChoKalpha using choline as substrate by ultraviolet spectroscopic assay
In short: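 Coupled ATP-regeneration assay with recombinant human ChoKα1 (N-terminal His tag, pET28a, >95% pure) at 10–50 nM monomer. A340 read over 10–30 min. Initial rates taken across 2-fold inhibitor dilutions and fitted to a dose–response model for IC50.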
Target sequence in this assay (P35790 whole entry): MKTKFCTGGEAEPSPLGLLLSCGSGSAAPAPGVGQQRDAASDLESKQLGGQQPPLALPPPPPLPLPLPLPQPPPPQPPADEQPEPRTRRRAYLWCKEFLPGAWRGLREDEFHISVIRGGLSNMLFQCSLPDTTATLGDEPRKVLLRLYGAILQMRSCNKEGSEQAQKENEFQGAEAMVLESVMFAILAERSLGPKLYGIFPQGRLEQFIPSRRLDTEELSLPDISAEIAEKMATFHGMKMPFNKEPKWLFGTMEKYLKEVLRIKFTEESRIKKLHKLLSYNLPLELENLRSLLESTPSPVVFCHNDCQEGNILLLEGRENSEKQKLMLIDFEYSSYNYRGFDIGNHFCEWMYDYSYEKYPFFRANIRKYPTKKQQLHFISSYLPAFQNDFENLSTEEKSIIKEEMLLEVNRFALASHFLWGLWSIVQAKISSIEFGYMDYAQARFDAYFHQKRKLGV

Choline kinase alpha [2] = target: T1, Choline kinase alpha
Target sequence in this assay (P35790 whole entry): as above

Choline kinase alpha [3] = target: T1, Choline kinase alpha; remark: listed apart in the source
Target sequence in this assay (P35790 whole entry): as above

Choline kinase alpha [4] = target: T1, Choline kinase alpha; remark: listed apart in the source
Target sequence in this assay (P35790 whole entry, looked up): as the sequence (P35790 whole entry) above

Carbonic anhydrase 2 = Carbonic anhydrase 2 (Homo sapiens, UniProt P00918); test: Binding affinity to carbonic anhydrase2 (unknown origin) by surface plasmon resonance assay
In short: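 Carbonic anhydrase II, used as the reference surface, amine-coupled at a density similar to the ChoKα1 surface. 25 °C, 2-fold dilution series (fragments top at 300 μM). Single-step kinetics (Biacore) or FastStep (SensiQ). Kd from 1:1 binding model fits.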

Choline kinase alpha [5] = target: T1, Choline kinase alpha; test: Reversible binding affinity to human N-terminal truncated ChoKalpha1 (75 to 457 residues) ChoKalpha1 by STD NMR analysis
In short: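 Saturation-transfer difference NMR primary screen. On-resonance irradiation was at 0.8 ppm and off-resonance at 30 ppm, with excitation-sculpting water suppression; 320 scans were averaged.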
Target sequence in this assay (P35790 whole entry, looked up): as the sequence (P35790 whole entry) above

Choline kinase alpha [6] = target: T1, Choline kinase alpha; test: Inhibition of ChoKalpha in human MDA-MB-415 cells assessed as reduction in phosphocholine level after 24 hrs by NMR analysis; type: cell-based
Target sequence in this assay (P35790 whole entry): as above

[7] = Induction of apoptosis in human MCF12A cells upto 40 uM after 24 hrs by caspase-3/7 assay; type: cell-based; settings: mcf-12a
In short: (§1)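 Cells exposed to compounds for 24 h, then caspase activity measured with the Apo-ONE homogeneous caspase-3/7 assay. Apoptosis expressed as a percentage of vehicle-treated cells, from one representative experiment.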

[8] = Cytotoxicity against human MCF10A cells after 72 hrs by CyQuant cell proliferation assay; type: cell-based, MCF-10A; settings: for GI50 at 72 h: MCF10A cells; for %max: mcf-10a, 72 h
In short: (§2)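 Cells from ATCC, used within 6 months, grown in the supplier-recommended medium. Treated with compound or vehicle for 72 h, then read by CyQuant proliferation kit. GI50 determined after correcting for cell count at time zero, with growth plotted as percent of vehicle-treated cells. Mean ±SD from ≥2 separate experiments.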

[9] = Effect on phosphocholine level in human MCF12A cells after 24 hrs by NMR analysis; type: ADME, cell-based; settings: mcf-12a
In short: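 Cells grown with increasing compound concentrations or vehicle (DMSO) for 24 h, then counted and checked for viability by Trypan blue exclusion. 5 ×10^6 viable cells washed twice in ice-cold d-PBS and extracted by vortexing 30 s in 6 mL ice-cold 100% methanol. Intracellular choline and phosphocholine quantified by NMR.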

MDA-MB-415 [10] = test: Cytotoxicity against human MDA-MB-415 cells expressing ChoKalpha after 72 hrs by CyQuant cell proliferation assay; type: functional; settings: for GI50: Homo sapiens, MDA-MB-415, 72 h; in short: as §2
[11] = Cytotoxicity against human MCF12A cells after 72 hrs by CyQuant cell proliferation assay; type: cell-based, MCF-12A; settings: for GI50 at 72 h: MCF12A cells; for %max: mcf-12a, 72 h; in short: as §2
MDA-MB-415 [12] = test: Induction of apoptosis in human MDA-MB-415 cells expressing ChoKalpha after 24 hrs by caspase-3/7 assay; type: functional, cell-based; in short: as §1
MDA-MB-468 [13] = test: Cytotoxicity against human MDA-MB-468 cells expressing ChoKalpha after 72 hrs by CyQuant cell proliferation assay; type: functional; settings: for GI50: Homo sapiens, MDA-MB-468, 72 h; in short: as §2
MDA-MB-468 [14] = test: Cytotoxicity against human MDA-MB-468 cells after 72 hrs by MTT assay; type: functional, cell-based; settings: MDA-MB-468, 72 h
[15] = Cytotoxicity against human MCF10A cells after 72 hrs by MTT assay; type: cell-based; settings: MCF-10A
Choline kinase alpha [16] = target: T1, Choline kinase alpha; test: Inhibition of ChoKalpha in human MDA-MB-468 cells assessed as reduction in phosphocholine level after 24 hrs by NMR analysis; type: cell-based
Target sequence in this assay (P35790 whole entry): as above

| Kd (Choline kinase alpha [2]) | IC50 (Choline kinase alpha [3]) | Ka (Choline kinase alpha [4]) | SMILES | also measured |
| --- | --- | --- | --- | --- |
| 0.088 µM | 0.268 µM | 235000 M⁻¹ s⁻¹ | CN1CCCN(Cc2ccc(-c3ccc(CN4CCCN(C)CC4)c(Cl)c3)cc2)CC1 | – |
| 630 µM | > 300 µM | – | Nc1cc(C(F)(F)F)ncn1 | Kd (Carbonic anhydrase 2): 670 µM |
| 4 µM | 3.9 µM | – | CN1CCCN(Cc2ccc3ncccc3c2)CC1 | – |
| 4 µM | 2.6 µM | – | CN1CCCN(Cc2ccc(-c3ccc(C(F)(F)F)cc3)cc2)CC1 | – |
| 0.769 µM | 1.3 µM | – | CN1CCCN(Cc2ccc(-c3ccc(N4CCN(C)CC4)cc3)cc2)CC1 | – |
| 3.7 µM | 1.48 µM | – | CN1CCCN(Cc2ccc(-c3ccccc3)cc2)CC1 | – |
| 0.021 µM | 0.233 µM | 718000 M⁻¹ s⁻¹ | CN1CCCN(Cc2ccc(-c3ccc(CN4CCCN(C)CC4)c(F)c3F)cc2)CC1 | – |
| 0.195 µM | 0.251 µM | – | CN1CCCN(Cc2ccc(-c3ccc(C(=O)N4CCCN(C)CC4)cc3)cc2)CC1 | – |
| 2.4 µM | 4.95 µM | – | COC(=O)c1ccc(-c2ccc(CN3CCCN(C)CC3)cc2)cc1 | – |
| 0.01 µM | 0.066 µM | 676000 M⁻¹ s⁻¹ | CN1CCCN(Cc2ccc(-c3ccc(CN4CCCN(C)CC4)cc3C#N)cc2)CC1 | – |
| 0.259 µM | 0.255 µM | 125000 M⁻¹ s⁻¹ | CN1CCCN(Cc2ccc(-c3cc(F)c(CN4CCCN(C)CC4)c(F)c3)cc2)CC1 | – |

The next lines start with the compound.

| SMILES | Kd (Choline kinase alpha [2]) | IC50 (Choline kinase alpha [3]) | Ka (Choline kinase alpha [4]) | also measured |
| --- | --- | --- | --- | --- |
| O[C@](CCc1ccccc1OC1CCOCC1)(c1ccccc1)C1CN2CCC1CC2 (some centres not stated) | – | – | – | IC50 (Choline kinase alpha [1]): 0.02 µM |
| CN1CCCN(c2ccc(CO)cc2)CC1 | 194 µM | > 2000 µM | – | – |
| CN1CCCN(Cc2ccc(-c3ccc(CN4CCCN(C)CC4)cc3F)cc2)CC1 | 0.211 µM | 0.165 µM | 93000 M⁻¹ s⁻¹ | – |
| COc1ccc(-c2ccc(CN3CCCN(C)CC3)cc2)cc1 | 3.8 µM | 1.43 µM | – | – |
| Cc1cc(O)cc(C)c1C#N | – | – | – | Activity (Choline kinase alpha [5]): Active |
| CN1CCCN(Cc2ccc(-c3ccc(CN4CCCN(C)CC4)cc3C#N)c(F)c2)CC1 | 0.099 µM | 0.085 µM | 112000 M⁻¹ s⁻¹ | IC50 (Choline kinase alpha [6]): 0.75 µM; Activity [7]: Non-toxic; GI50 at 72 h [8]: 18 µM; %max [8]: 99%; Activity [9]: Non-toxic; %max (MDA-MB-415 [10]): 189%; GI50 (MDA-MB-415 [10]): 2 µM; GI50 at 72 h [11]: > 40 µM; %max [11]: 51%; Activity (MDA-MB-415 [12]): Active; %max (MDA-MB-468 [13]): 139%; GI50 (MDA-MB-468 [13]): 7 µM |
| CN(c1ccc(Cl)cc1)c1cc[n+](Cc2ccc(-c3ccc(C[n+]4ccc(N(C)c5ccc(Cl)cc5)c5ccccc54)cc3)cc2)c2ccccc12 [RSM-932A] | – | – | – | IC50 (MDA-MB-468 [14]): 2.4 µM; IC50 [15]: 7.1 µM |
| CN1CCCN(Cc2ccc(CN)cc2)CC1 | 132 µM | 87 µM | – | Kd (Carbonic anhydrase 2): 490 µM |
| O=C(N1CCCCCC1)N1CCNCC1 | 340 µM | > 300 µM | – | Kd (Carbonic anhydrase 2): 1400 µM |
| CN1CCCN(Cc2ccc(-c3ccc(CN4CCCN(C)CC4)cc3)cc2)CC1 | 0.382 µM | 0.457 µM | 94000 M⁻¹ s⁻¹ | IC50 (Choline kinase alpha [16]): 2 µM; Activity [7]: Non-toxic; GI50 at 72 h [8]: 27 µM; %max [8]: 77%; %max (MDA-MB-415 [10]): 158%; GI50 (MDA-MB-415 [10]): 4 µM; GI50 at 72 h [11]: 31 µM; %max [11]: 64%; Activity (MDA-MB-415 [12]): Active; %max (MDA-MB-468 [13]): 163%; GI50 (MDA-MB-468 [13]): 9 µM |
| CN1CCCN(Cc2ccc3ccccc3c2)CC1 | 4.3 µM | 2.6 µM | – | – |
| CN1CCNCC(Cc2ccc3ncccc3c2)C1 (configuration not stated) | 7 µM | 17.2 µM | – | – |
